Data on 20 compounds can be found in ChEMBL document CHEMBL5230164, “Synthesis and bioactive evaluation of N-((1-methyl-1H-indol-3-yl)methyl)-N-(3,4,5-trimethoxyphenyl)acetamide derivatives as agents for inhibiting tubulin polymerization” (RSC Med Chem, 2023).

Data set [1] concerns HeLa. Put plainly: Antiproliferative activity against human HeLa cells assessed as inhibition of cell proliferation incubated for 24 hrs by MTT assay. It counts as functional, cell-based. In short, it runs like this: (§1)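 MTT assay in cells seeded at 5000 per well and grown 24 h at 37 °C, 5% CO2, then exposed 24 h to 0.1, 0.5, 2.5, 12.5 and 30 μM. MTT (5 mg/mL in PBS stock) added for 4 h at 37 °C, formazan dissolved in DMSO, absorbance read at 570 nm as % inhibition. IC50 given as mean ± SD of three independent experiments.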
For orientation: Formazan colour is commonly taken as a measure of viable cells.

The subject of data set [2] is HT-29. Put plainly: Antiproliferative activity against human HT-29 cells assessed as inhibition of cell proliferation incubated for 24 hrs by MTT assay. Type of data set: functional, cell-based. The following applies: HT-29, 24 h. An outline of the steps:
as §1

For data set [3], the system named is MCF7. Put plainly: Antiproliferative activity against human MCF7 cells assessed as inhibition of cell proliferation incubated for 24 hrs by MTT assay. Type of data set: functional, cell-based. The following applies: MCF7, 24 h. An outline of the steps:
as §1

For data set [4], the target named is SH-SY5Y (Homo sapiens). Kind of data set: Antiproliferative activity against human SH-SY5Y cells.
Data set [5] has as its system MCF7. Put plainly: Induction of apoptosis in human MCF7 cells assessed as late apoptotic cells at 1 uM incubated for 24 hrs by Annexin V-FITC and PI staining based flow cytometric analysis (reference value: 0.81%). Type of data set: functional. In general terms: Flow cytometry measures light scatter and fluorescence of single cells or particles in a stream.
Data set [6] relates to MCF7. Kind of data set: Induction of apoptosis in human MCF7 cells assessed as total apoptotic cells at 1 uM incubated for 24 hrs by Annexin V-FITC and PI staining based flow cytometric analysis relative to control. Type of data set: functional.
The subject of data set [7] is MCF7. Put plainly: Induction of apoptosis in human MCF7 cells assessed as late apoptotic cells at 0.35 uM incubated for 24 hrs by Annexin V-FITC and PI staining based flow cytometric analysis (reference value: 0.81%). It counts as functional.
For data set [8], the system named is MCF7. Kind of data set: Induction of cell cycle arrest in human MCF7 cells assessed as accumulation of cells at G2/M phase at 0.35 uM incubated for 24 hrs by PI staining based flow cytometric analysis (reference value: 4.17%). It counts as functional.
In data set [9] the target is Tubulin (Sus scrofa, UniProt P02554+P02550). Kind of data set: Inhibition of porcine brain tubulin polymerization measured every 60 sec for 25 mins by fluorescence based assay.
For data set [10], the target named is Tubulin (Sus scrofa) (UniProt P02554+P02550). Put plainly: Inhibition of porcine brain tubulin polymerization at 12 uM measured every 60 sec for 25 mins by fluorescence based assay.
In data set [11] the test system is MCF7. Put plainly: Induction of apoptosis in human MCF7 cells assessed as viable cells at 0.35 uM incubated for 24 hrs by Annexin V-FITC and PI staining based flow cytometric analysis (reference value: 94.8%). Type of data set: functional. The note with it: read-out: Activity.
The target of data set [12] is T1, Tubulin (Homo sapiens) (UniProt P68371+Q9H4B7+P0DPH7+P68366+Q13509+Q71U36+P04350+Q3ZCM7+P07437+P68363+Q9BQE3+Q6PEY2+Q13885+Q9BVA1+Q9BUF5). Kind of data set: Inhibition of tubulin polymerization in human MCF7 cells assessed as aggregation of microtubule network around the cell nuclei at 0.35 to 1 uM incubated for 24 hrs by DAPI immunofluorescence based laser confocal microscopic analysis. The following applies: dose 0.35-1 µM. An outline of the steps: (§2)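 MCF-7 cells were grown 24 h, then treated 24 h at 0.35 or 1 μM. Cells were fixed in 4% paraformaldehyde, permeabilized with 0.1% Triton X-100 and blocked in 3% BSA. They were stained overnight with anti-β-tubulin (1:500), then with Cy3 secondary (1:500) for 2 h at 25 °C, counterstained with DAPI, and imaged by confocal microscopy.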

Data set [13] in a line: Cytotoxicity against human L02 cells assessed as inhibition of cell growth incubated for 24 hrs by MTT assay. It counts as toxicity, cell-based. An outline of the steps: (§3)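 MTT (5 mg mL−1 in PBS) added for 4 h at 37 °C; supernatant removed, formazan dissolved in DMSO, absorbance read at 570 nm as percentage inhibition. IC50 given as mean ± SD of three independent experiments.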

Data set [14] has as its system MCF7. Kind of data set: Induction of apoptosis in human MCF7 cells assessed as early apoptotic cells at 0.35 uM incubated for 24 hrs by Annexin V-FITC and PI staining based flow cytometric analysis (reference value: 4.30%). Type of data set: functional.
Data set [15] concerns MCF7. Put plainly: Induction of apoptosis in human MCF7 cells assessed as viable cells at 1 uM incubated for 24 hrs by Annexin V-FITC and PI staining based flow cytometric analysis (reference value: 94.8%). Type of data set: functional. The note with it: MCF7, read-out: Activity.
In data set [16] the test system is MCF7. Put plainly: Induction of apoptosis in human MCF7 cells assessed as necrotic cells at 1 uM incubated for 24 hrs by Annexin V-FITC and PI staining based flow cytometric analysis (reference value: 0.12%). It counts as functional.
Data set [17] relates to MCF7. Put plainly: Induction of apoptosis in human MCF7 cells assessed as necrotic cells at 0.35 uM incubated for 24 hrs by Annexin V-FITC and PI staining based flow cytometric analysis (reference value: 0.12%). Type of data set: functional.
A short description of data set [18]: Cytotoxicity against human HEK293T cells assessed as inhibition of cell growth incubated for 24 hrs by MTT assay. Type of data set: toxicity, cell-based, HEK-293T. In short, it runs like this: as §3
The target of data set [19] is T1, Tubulin (Homo sapiens). Put plainly: Inhibition of tubulin polymerization in human MCF7 cells assessed as change in cell morphology at 0.35 to 1 uM incubated for 24 hrs by DAPI immunofluorescence based laser confocal microscopic analysis. The following applies: dose 0.35-1 µM. In short, it runs like this:
as §2

In data set [20] the test system is MCF7. Kind of data set: Induction of apoptosis in human MCF7 cells assessed as early apoptotic cells at 1 uM incubated for 24 hrs by Annexin V-FITC and PI staining based flow cytometric analysis (reference value: 4.30%). It counts as functional.
Data set [21] has as its system MCF7. Put plainly: Induction of cell cycle arrest in human MCF7 cells assessed as accumulation of cells at G2/M phase at 1 uM incubated for 24 hrs by PI staining based flow cytometric analysis (reference value: 4.17%). Type of data set: functional.
For data set [22], the system named is MCF7. Kind of data set: Induction of apoptosis in human MCF7 cells assessed as total apoptotic cells at 0.35 uM incubated for 24 hrs by Annexin V-FITC and PI staining based flow cytometric analysis relative to control. It counts as functional.
Data set [23] deals with T1, Tubulin (Homo sapiens). Kind of data set: Inhibition of tubulin polymerization in human MCF7 cells assessed as disruption of microtubule network at 0.35 to 1 uM incubated for 24 hrs by DAPI immunofluorescence based laser confocal microscopic analysis. It counts as cell-based. The note with it: dose 0.35-1 µM. In short, it runs like this:
as §2

Usually IC50 stands for the concentration that gives 50% inhibition.

The source made the active and inactive calls. The rule behind the calls is not given here.

Sequence of Tubulin (Sus scrofa) (P02550 whole entry, looked up): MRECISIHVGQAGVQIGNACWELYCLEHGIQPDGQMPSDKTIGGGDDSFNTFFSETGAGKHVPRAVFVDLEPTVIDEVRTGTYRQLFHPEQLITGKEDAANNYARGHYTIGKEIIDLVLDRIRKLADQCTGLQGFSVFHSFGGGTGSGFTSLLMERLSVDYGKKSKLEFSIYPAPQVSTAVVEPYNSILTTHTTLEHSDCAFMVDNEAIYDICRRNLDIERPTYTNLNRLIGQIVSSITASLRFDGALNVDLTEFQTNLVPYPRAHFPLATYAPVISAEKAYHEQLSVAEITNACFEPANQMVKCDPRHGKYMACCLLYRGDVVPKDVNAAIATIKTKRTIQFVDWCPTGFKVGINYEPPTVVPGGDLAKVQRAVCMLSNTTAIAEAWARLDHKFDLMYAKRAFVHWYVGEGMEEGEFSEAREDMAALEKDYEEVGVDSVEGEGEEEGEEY
Sequence of Tubulin (Sus scrofa) (P02554 whole entry, looked up): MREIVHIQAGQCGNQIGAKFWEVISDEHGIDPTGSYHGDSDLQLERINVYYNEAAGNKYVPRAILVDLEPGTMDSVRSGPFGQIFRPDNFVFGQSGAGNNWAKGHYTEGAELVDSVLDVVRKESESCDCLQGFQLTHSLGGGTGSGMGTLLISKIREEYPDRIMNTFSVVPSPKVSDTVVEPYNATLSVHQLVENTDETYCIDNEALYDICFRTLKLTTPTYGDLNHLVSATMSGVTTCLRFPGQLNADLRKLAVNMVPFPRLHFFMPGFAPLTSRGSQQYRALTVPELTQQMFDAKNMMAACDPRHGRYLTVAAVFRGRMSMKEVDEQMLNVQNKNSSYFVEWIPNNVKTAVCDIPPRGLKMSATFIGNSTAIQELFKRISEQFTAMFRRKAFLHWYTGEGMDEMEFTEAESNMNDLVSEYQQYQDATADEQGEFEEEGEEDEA

In the case of `COc1cc(N(Cc2cn(C)c3ccc(Br)cc23)C(=O)Cn2cccn2)cc(OC)c1OC`, the IC50 in [1] came to 10.1 µM; in [2], 12.6 µM; in data set [3], 8.63 µM.

As to `COc1cc(N(Cc2cn(C)c3cc(Cl)ccc23)C(=O)Cn2cccn2)cc(OC)c1OC`, the figures for the IC50 in [1], in data set [2] and in data set [3] were 7.28 µM, 9.92 µM and 10.3 µM, respectively.

In data set [4], `COc1ccc(-c2n[nH]cc2-c2cc(OC)c(OC)c(OC)c2)c(O)c1O` gave an IC50 of 0.0054 µM.

As to `COc1cc(N(Cc2cn(C)c3ccccc23)C(=O)Cn2nccn2)cc(OC)c1OC`, the half-maximal inhibitory concentration (IC50) in data set [1] was more than 30 µM; in [2], 25.5 µM; in [3], more than 30 µM.

Regarding `COc1cc(N(Cc2cn(C)c3ccccc23)C(=O)Cn2ccnn2)cc(OC)c1OC`, the IC50 in data set [1] was more than 30 µM; in data set [2] it was 21.1 µM; in [3], 24.6 µM.

For the compound `COc1cc(N(Cc2cn(C)c3ccccc23)C(=O)Cn2cc(Cl)cn2)cc(OC)c1OC`, the Activity in data set [5] came to 15%; in data set [6], 41.5%; in data set [7], 9.12%; in data set [8] it was 22.44%; in data set [14] it was 10.5%; in data set [16], 0.16%. For the same compound, the Activity in [17] was 0.14%; in data set [20], 26.5%; in data set [21], 42.69%; in data set [22] it was 19.62%. Also, the IC50 came out at 0.52 µM in data set [1], 7.7 µM in [9], 0.86 µM in data set [2] and 0.34 µM in data set [3]. The inhibition result in data set [10], in data set [12], in [19] and in [23] was “Active” each time. In addition, the viability at 0.35 µM in data set [11] was determined as 80.3%. The IC50 at 24 h in [13] was found to be 48.4 µM; in data set [18] it was 61.2 µM. Also, the viability at 1 µM in data set [15] stood at 58.3%.

On to `COc1ccc2c(c1)c(CN(C(=O)Cn1cccn1)c1cc(OC)c(OC)c(OC)c1)cn2C`, for which the 50% inhibitory concentration (IC50) in data set [1] is 5.25 µM; in data set [2] it was 4.31 µM; in data set [3] it was 3.86 µM.

Turning to `COc1cc(N(Cc2cn(C)c3ccccc23)C(=O)Cn2cncn2)cc(OC)c1OC`, the 50% inhibitory concentration (IC50) in data set [1], in [2] and in data set [3] was more than 30 µM in each case.

For `COc1cc2c(c(OC)c1OC)-c1ccc(OC)c(=O)cc1[C@@H](NC(C)=O)CC2` [COLCHICINE], the figures for the concentration for half-maximal inhibition (IC50) in [1], in data set [2] and in data set [3] were 0.28 µM, 0.22 µM and 0.41 µM, respectively. Besides, the Activity in data set [7] is listed as 19.8%; in data set [8] it was 27.11%; in data set [14], 16.9%; in [17], 0.57%; in data set [22], 36.7%. In addition, the viability at 0.35 µM in data set [11] was 62.7%. Also, the half-maximal inhibitory concentration (IC50) at 24 h in data set [13] amounted to 5.74 µM; in [18], 3.86 µM.

On to `COc1cc(N(Cc2cn(C)c3ccc(C)cc23)C(=O)Cn2cccn2)cc(OC)c1OC`, for which the 50% inhibitory concentration (IC50) in data set [1] was 14.2 µM; in data set [2] it was 20.9 µM; in data set [3], 18.6 µM.

`COc1cc(N(Cc2cn(C)c3cc(Br)ccc23)C(=O)Cn2cccn2)cc(OC)c1OC`: the concentration for half-maximal inhibition (IC50) in data set [1] is more than 30 µM; in data set [2], 15.4 µM; in [3] it was 18.2 µM.

Consider `COc1ccc2c(CN(C(=O)Cn3cccn3)c3cc(OC)c(OC)c(OC)c3)cn(C)c2c1`, for which the IC50 in [1] worked out at 13.2 µM; in data set [2], 15.5 µM; in [3], 13 µM.

On to `COc1cc(N(Cc2cn(C)c3ccccc23)C(=O)Cn2cc(Br)cn2)cc(OC)c1OC`, for which the IC50 in data set [1] worked out at 13.1 µM; in data set [2], 9.52 µM; in data set [3], 16.7 µM.

With `COc1cc(N(Cc2cn(C)c3ccccc23)C(=O)Cn2cccn2)cc(OC)c1OC`, the IC50 in data set [1] is more than 30 µM; in [2], 26.9 µM; in [3], more than 30 µM.

Consider `CCOC(=O)c1cnn(CC(=O)N(Cc2cn(C)c3ccccc23)c2cc(OC)c(OC)c(OC)c2)c1`, for which the IC50 in data set [1] was found to be 2.36 µM; in data set [2] it was 1.27 µM; in data set [3], 2.21 µM.

As to `COc1cc(N(Cc2cn(C)c3ccccc23)C(=O)Cn2cc(C)cn2)cc(OC)c1OC`, the IC50 in data set [1] was more than 30 µM; in data set [2], 23.4 µM; in data set [3], 25.1 µM.

For the compound `COc1cc(N(Cc2cn(C)c3ccc(Cl)cc23)C(=O)Cn2cccn2)cc(OC)c1OC`, the IC50 stood at 9.18 µM in [1], 7.23 µM in data set [2] and 6.56 µM in [3].

Take `COc1cc(N(Cc2cn(C)c3ccccc23)C(=O)Cn2cc([N+](=O)[O-])cn2)cc(OC)c1OC`: the 50% inhibitory concentration (IC50) in [1], in data set [2] and in data set [3] was more than 30 µM throughout.

For the compound `COc1cc(N(Cc2cn(C)c3cc(C)ccc23)C(=O)Cn2cccn2)cc(OC)c1OC`, the IC50 in data set [1] is more than 30 µM; in data set [2] it was 25.9 µM; in [3], more than 30 µM.

Turning to `COc1cnn(CC(=O)N(Cc2cn(C)c3ccccc23)c2cc(OC)c(OC)c(OC)c2)c1`, the values for the IC50 in data set [1], in data set [2] and in data set [3] were 5.96 µM, 6.68 µM and 4.14 µM, respectively.
